Data: ChEMBL document CHEMBL1681752, “Discovery of novel (4-piperidinyl)-piperazines as potent and orally active acetyl-CoA carboxylase 1/2 non-selective inhibitors: F-Boc and triF-Boc groups are acid-stable bioisosteres for the Boc group” (Bioorg Med Chem, 2011)

Columns and labels:
[1] = biological target: Acetyl-CoA carboxylase (Homo sapiens, UniProt Q13085+O00763); experiment: Inhibition of human ACC1/2 assessed as [14C]malonyl-CoA synthesis; assay type: protein assay
In short: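 Enzyme source: human liver cytosol, ammonium sulfate precipitated (30%) and anion-exchange purified in MOPS pH 7.5 buffer. It is preincubated with compound or DMSO for 30 min at 37 °C in Tris acetate pH 7.5 buffer. Substrates are 2.12 mM ATP, 18.2 mM NaHCO3 and [14C]acetyl-CoA. Unreacted acetyl-CoA is converted to acetyl-carnitine and retained on cation-exchange resin, and eluted [14C]malonyl-CoA is counted. IC50 is the mean of at least two experiments.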

[2] = system: HepG2; experiment: Inhibition of fatty acid synthesis in human HepG2 cells assessed as [14C]acetate incorporation after 2 hrs by liquid scintillation counter; assay type: functional, cell-based; conditions: HepG2, 2 h
In short: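 HepG2 cells are plated at 3 × 10^5/well and grown 48 h in DMEM/10% FBS. They are serum-starved 1 h in DMEM with 1.5% BSA, with or without compound. Radiolabelled acetate is added for 2 h. Cells are washed, then saponified with KOH for 2 h at 70 °C. After hexane washes and acidification to pH <2, fatty acids are extracted into hexane.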

[3] = Chemical stability of the compound in simulated gastric media assessed as compound recovery at pH 1.2 after 3 hrs by HPLC method; assay type: physicochemical; conditions: read-out: Stability
In short: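 Acid stability: compound is held in aqueous solution at pH 1.2 for 3 h at 37 °C. Parent remaining is quantified by HPLC.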

[4] = Metabolic stability in human liver microsomes assessed as compound recovery after 15 mins by LC-MS/MS; assay type: ADME, Microsome; conditions: read-out: Stability
In short: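 Compound is incubated at 37 °C with 1 mg/mL human liver microsomes in phosphate buffer with an NADPH-generating system (glucose-6-phosphate, NADP, G6P dehydrogenase) plus MgCl2 and KCl. Levels at 0 and 15 min are measured by LC–MS/MS, and percent remaining is taken from their ratio.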

[5] = biological target: Acetyl-CoA carboxylase (Rattus norvegicus, UniProt P11497+Q1HEC0); experiment: Inhibition of rat ACC1/2 assessed as malonyl-CoA synthesis; assay type: protein assay
In short: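 Rat liver cytosolic ACC is preincubated with compound or DMSO for 30 min at 37 °C in Tris acetate pH 7.5 buffer. The reaction uses the liver-ACC substrate mix: 2.12 mM ATP, 18.2 mM NaHCO3 and [14C]acetyl-CoA. Residual acetyl-CoA is removed as acetyl-carnitine on cation-exchange resin, and [14C]malonyl-CoA in the eluate is counted. IC50 is the mean of at least two experiments.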

Row | Structure (SMILES) | IC50 [1] [nM] | IC50 [2] [nM] | remaining at 3 h [3] [%] | remaining at 0.25 h [4] [%] | IC50 [5] [nM]
1 | CCNC(=O)Nc1sc2ccccc2c1C(=O)N1CCN(C2CCN(C(=O)OC)CC2)CC1 | 175 |  |  |  | 
2 | CCNC(=O)Nc1sc2ccccc2c1C(=O)N1CCN(C2CCN(C(=O)OC(C)(C)C)CC2)CC1 | 24 | 79 | 23 |  | 
3 | CCNC(=O)Nc1sc2ccccc2c1C(=O)N1CCN(C2CCN(C(=O)OC3CCCC3)CC2)CC1 | 52 | 512 |  |  | 
4 | CCNC(=O)Nc1sc2ccccc2c1C(=O)N1CCN(C2CCN(C(C)=O)CC2)CC1 | 1864 |  |  |  | 
5 | CCNC(=O)Nc1sc2ccccc2c1C(=O)N1CCN(C2CCN(C(=O)OC(C)(C)CF)CC2)CC1 | 17 | 61 | 98 | 3 | 
6 | CCNC(=O)Nc1sc2ccccc2c1C(=O)N1CCN(C2CCN(C(=O)OCC)CC2)CC1 | 55 | 228 |  |  | 
7 | CCNC(=O)Nc1sc2ccccc2c1C(=O)N1CCN(C2CCN(C(=O)OC3CCCCC3)CC2)CC1 | 76 | 635 |  |  | 
8 | CCNC(=O)Nc1sc2cccnc2c1C(=O)N1CCN(C2CCN(C(=O)OC(C)(C)C(F)(F)F)CC2)CC1 | 12 | 49 |  | 13 | 
9 | CCNC(=O)Nc1sc2ccncc2c1C(=O)N1CCN(C2CCN(C(=O)OC(C)(C)C(F)(F)F)CC2)CC1 | 117 |  |  |  | 
10 | CCNC(=O)Nc1sc2cc(C)ccc2c1C(=O)N1CCN(C2CCN(C(=O)OC(C)C)CC2)CC1 | 60 | 628 |  | 77 | 
11 | CCNC(=O)Nc1sc2ccc(C)cc2c1C(=O)N1CCN(C2CCN(C(=O)OC(C)C)CC2)CC1 | 32 | 254 |  | 3 | 
12 | CCNC(=O)Nc1sc2ccccc2c1C(=O)N1CCN(C2CCN(C(=O)C3CCCCC3)CC2)CC1 | 81 | 146 |  |  | 
13 | CCNC(=O)Nc1sc2cc(C(F)(F)F)ccc2c1C(=O)N1CCN(C2CCN(C(=O)OC(C)(C)C(F)(F)F)CC2)CC1 | 98 |  |  | 7 | 
14 | CCNC(=O)Nc1sc2ccccc2c1C(=O)N1CCN(C2CCN(C(=O)C(C)(C)C)CC2)CC1 | 109 | 450 |  |  | 
15 | CCNC(=O)Nc1sc2cc(C)ccc2c1C(=O)N1CCN(C2CCN(C(=O)OC(C)(C)CF)CC2)CC1 | 32 | 73 |  | 84 | 
16 | CCNC(=O)Nc1sc2ccccc2c1C(=O)N1CCN(C2CCN(C(=O)CC(C)C)CC2)CC1 | 144 |  |  |  | 

Row | Structure (SMILES) | IC50 [1] [nM] | IC50 [2] [nM] | remaining at 3 h [3] [%] | remaining at 0.25 h [4] [%] | IC50 [5] [nM]
17 | CCCC(=O)N1CCC(N2CCN(C(=O)c3c(NC(=O)NCC)sc4ccccc34)CC2)CC1 | 242 |  |  |  | 
18 | CCNC(=O)Nc1sc2ccccc2c1C(=O)N1CCN(C2CCN(C(=O)C3CCN(C(C)=O)CC3)CC2)CC1.O=C(O)/C=C\C(=O)O | 74 |  |  |  | 
19 | CCNC(=O)Nc1sc2ccccc2c1C(=O)N1CCN(C2CCN(C(=O)C(C)C)CC2)CC1 | 131 |  |  |  | 
20 | CCNC(=O)Nc1sc2ccccc2c1C(=O)N1CCN(C2CCN(C(=O)NC(C)(C)C)CC2)CC1 | 119 | 775 |  |  | 
21 | CCNC(=O)Nc1sc2ccccc2c1C(=O)N1CCN(C2CCN(C(=O)OC(C)C)CC2)CC1 | 28 | 208 |  | 3 | 
22 | CCNC(=O)Nc1sc2cc(OC)ccc2c1C(=O)N1CCN(C2CCN(C(=O)OC(C)(C)C(F)(F)F)CC2)CC1 | 27 | 67 |  | 29 | 
23 | CCNC(=O)Nc1sc2cc(F)ccc2c1C(=O)N1CCN(C2CCN(C(=O)OC(C)(C)C(F)(F)F)CC2)CC1 | 62 |  |  | 17 | 
24 | CCNC(=O)Nc1sc2ncccc2c1C(=O)N1CCN(C2CCN(C(=O)OC(C)(C)C(F)(F)F)CC2)CC1 | 45 | 67 |  | 3 | 
25 | CCNC(=O)Nc1sc2cnccc2c1C(=O)N1CCN(C2CCN(C(=O)OC(C)(C)C(F)(F)F)CC2)CC1 | 41 | 152 |  | 67 | 
26 | CCNC(=O)Nc1sc2ccccc2c1C(=O)N1CCN(C2CCN(C(=O)CC)CC2)CC1 | 597 |  |  |  | 
27 | CCNC(=O)Nc1sc2cc(Cl)ccc2c1C(=O)N1CCN(C2CCN(C(=O)OC(C)(C)C(F)(F)F)CC2)CC1 | 38 |  |  | 51 | 
28 | CC(=O)N1CCC(C(=O)N2CCC(N3CCN(C(=O)c4cc(-c5ccc(C)cc5)nc(-c5ccc(C)cc5)c4)CC3)CC2)CC1 |  |  |  |  | 70
29 | CCNC(=O)Nc1sc2ccccc2c1C(=O)N1CCN(C2CCN(C(=O)OC(C)(C)C(F)(F)F)CC2)CC1 | 31 | 81 | 100 | 5 | 
30 | CCCCC(=O)N1CCC(N2CCN(C(=O)c3c(NC(=O)NCC)sc4ccccc34)CC2)CC1 | 207 |  |  |  | 
31 | CC(=O)N1CCC(C(=O)N2CCC(N3CCN(C(=O)c4cc(-c5ccc(C)cc5)nc(-c5ccc6[nH]c(C)c(C)c6c5)c4)CC3)CC2)CC1 | 33 | 294 |  |  | 
32 | CCNC(=O)Nc1sc2ccccc2c1C(=O)N1CCN(C2CCN(C(=O)C3CCCC3)CC2)CC1.O=C(O)/C=C\C(=O)O | 49 | 309 |  |  | 
